In ChEMBL document CHEMBL1156273, “Membrane permeable cyclic peptidyl inhibitors against human Peptidylprolyl Isomerase Pin1” (J Med Chem, 2010):
Calls of active or inactive are those of the source. The rule behind the calls is not given here. Square brackets hold non-standard residues; d marks the D form. Peptide text beside a SMILES is read from it. dalloThr(PO3H2) = C[C@@H](OP(=O)(O)O)[C@@H](N)C(=O)O; d(pT) = C[C@H](OP(=O)(O)O)[C@@H](N)C(=O)O; 2Nal = N[C@@H](Cc1ccc2ccccc2c1)C(=O)O; Pip = O=C(O)[C@@H]1CCCCN1

Experiments:
[1] = system: HeLa; assay: Cellular uptake in human HeLa cells assessed as cytoplasmic localization at 1 uM after 48 hrs by fluorescence microscopy; assay type: ADME, cell-based
Procedure, shortened: (§1)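 HeLa cells in DME + 10% FBS, 1% pen/strep, 37 °C, 5% CO2, grown on cover glass. Given 0 or 1.0 μM FITC-labeled peptide (FITC on the Glu side chain via a Lys linker) for 48 h. Then PBS-washed, fixed in 3.7% paraformaldehyde, permeabilized with goat serum/Triton X-100, DAPI-stained, and imaged by fluorescence microscopy.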

[2] = system: HeLa; assay: Cellular uptake in human HeLa cells assessed as nuclear localization at 1 uM after 48 hrs by fluorescence microscopy; assay type: ADME, cell-based; procedure, shortened: as §1
[3] = system: BT-474; assay: Antiproliferative activity against human BT474 cells at […] after 6 days; assay type: functional
[4] = target: Peptidyl-prolyl cis-trans isomerase NIMA-interacting 1 (Homo sapiens) (UniProt Q13526); assay: Inhibition of Pin1 in human BT474 cells assessed as increase in SMRT level at 5 uM by Western blotting; assay type: cell-based; details: BT-474
Procedure, shortened: (§2)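 Cells given peptide for 48 h: HeLa in DME + 10% FBS, pen/strep; BT-474 in Hybri-Care DME + 10% FBS. Vehicle control DMSO. Lysed in RIPA with protease inhibitors, equal protein (Bradford) on 8% SDS-PAGE, nitrocellulose transfer, milk block. Probed with anti-SMRT, anti-PML and anti-β-actin (loading), HRP secondary, chemiluminescent detection.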

[5] = target: Peptidyl-prolyl cis-trans isomerase NIMA-interacting 1 (Homo sapiens) (UniProt Q13526); assay: Inhibition of Pin1 in human BT474 cells assessed as increase in PML level at 5 uM by Western blotting; assay type: cell-based; details: BT-474; procedure, shortened: as §2

Chain of Peptidyl-prolyl cis-trans isomerase NIMA-interacting 1 (Homo sapiens) (Q13526 whole entry): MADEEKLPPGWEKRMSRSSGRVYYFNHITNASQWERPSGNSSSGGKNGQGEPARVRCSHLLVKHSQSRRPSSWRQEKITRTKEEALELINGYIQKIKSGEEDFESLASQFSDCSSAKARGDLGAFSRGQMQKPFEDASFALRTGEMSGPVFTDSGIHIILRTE

For `C[C@H](O)[C@H]1NC(=O)[C@H](CCCNC(=N)N)NC(=O)[C@H](CCCNC(=N)N)NC(=O)[C@H](CCCNC(=N)N)NC(=O)[C@H](CCC(N)=O)NC(=O)[C@H](CCCNC(=N)N)NC(=O)[C@H](CCCNC(=N)N)NC(=O)[C@H](Cc2ccc3ccccc3c2)NC(=O)[C@@H]2CCCCN2C1=O` (cyclo([2Nal]RRQRRR[dT][Pip])), the Drug uptake [1] was “Active” and the Drug uptake [2] was “Active”.

For `C[C@@H](OP(=O)(O)O)[C@H]1NC(=O)[C@@H](CCCNC(=N)N)NC(=O)[C@@H](CCCNC(=N)N)NC(=O)[C@H](CCC(N)=O)NC(=O)[C@H](CCCNC(=N)N)NC(=O)[C@H](Cc2ccc3ccccc3c2)NC(=O)[C@@H]2CCCCN2C1=O`, the Drug uptake [1] was “Active” and the Drug uptake [2] was “Active”.

In the case of `C[C@H](O)[C@H]1NC(=O)[C@@H](CCCNC(=N)N)NC(=O)[C@@H](CCCNC(=N)N)NC(=O)[C@H](CCC(N)=O)NC(=O)[C@H](CCCNC(=N)N)NC(=O)[C@H](Cc2ccc3ccccc3c2)NC(=O)[C@@H]2CCCCN2C1=O`, the Drug uptake [1] is reported as “Active” and the Drug uptake [2] is reported as “Active”.

In the case of `C[C@H](OP(=O)(O)O)[C@H]1NC(=O)[C@@H](CCCNC(=N)N)NC(=O)[C@@H](CCCNC(=N)N)NC(=O)[C@H](CCC(N)=O)NC(=O)[C@@H](CCCNC(=N)N)NC(=O)[C@@H](CCCNC(=N)N)NC(=O)[C@@H](CCCNC(=N)N)NC(=O)[C@H](CCCNC(=N)N)NC(=O)[C@H](Cc2ccc3ccccc3c2)NC(=O)[C@@H]2CCCCN2C1=O` (cyclo([dR][dR][d(pT)][Pip][2Nal]R[dR][dR][dR]Q)), the Drug uptake [1] is reported as “Active” and the Drug uptake [2] is reported as “Active”.

`CC1NC(=O)[C@H](CCC(N)=O)NC(=O)[C@H](Cc2ccc(O)cc2)NC(=O)[C@H](Cc2ccc3ccccc3c2)NC(=O)[C@@H]2CCCCN2C(=O)[C@@H]([C@@H](C)OP(=O)(O)O)NC(=O)CN(C)C1=O` (stereo in doubt) was tested, and the Activity [3] was “inactive”.

`C[C@H](O)[C@H]1NC(=O)[C@@H](CCCNC(=N)N)NC(=O)[C@@H](CCCNC(=N)N)NC(=O)[C@H](CCC(N)=O)NC(=O)[C@@H](CCCNC(=N)N)NC(=O)[C@@H](CCCNC(=N)N)NC(=O)[C@@H](CCCNC(=N)N)NC(=O)[C@H](CCCNC(=N)N)NC(=O)[C@H](Cc2ccc3ccccc3c2)NC(=O)[C@@H]2CCCCN2C1=O` (cyclo([dR][dR][dT][Pip][2Nal]R[dR][dR][dR]Q)) was tested, and the Drug uptake [1] was “Active” and the Drug uptake [2] was “Active”.

In the case of `C[C@H]1NC(=O)[C@H](CCC(N)=O)NC(=O)[C@H](CCCN)NC(=O)[C@H](Cc2ccc3ccccc3c2)NC(=O)[C@@H]2CCCCN2C(=O)[C@@H]([C@@H](C)OP(=O)(O)O)NC(=O)CNC1=O`, the Activity [3] is reported as “inactive”.

`C[C@@H](OP(=O)(O)O)[C@H]1NC(=O)[C@H](CCCNC(=N)N)NC(=O)[C@H](CCCNC(=N)N)NC(=O)[C@H](CCCNC(=N)N)NC(=O)[C@H](CCC(N)=O)NC(=O)[C@H](CCCNC(=N)N)NC(=O)[C@H](CCCNC(=N)N)NC(=O)[C@H](Cc2ccc3ccccc3c2)NC(=O)[C@@H]2CCCCN2C1=O` (cyclo([2Nal]RRQRRR[dalloThr(PO3H2)][Pip])) was tested, and the Activity [4] was “Active”, the Activity [5] was “Active” and the Drug uptake [1] was “Active”. The Drug uptake [2] was “Active”.
